Read-outs that look alike come from different tables or passages of the source.
Tests used:
[1] = tested on: Human gel-filtered platelet; experiment: Thrombin-induced platelet aggregation assay; type: cell-based; conditions: […] SAB, 0.02 U/mL thrombin
Outline: (§1)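 Human platelets in PRP or PIPES buffer, adjusted to 3.0 × 10^8/mL and preincubated 10 min at 37 °C with test compound in PBS (pH 7.4; 0.1–0.3 mM) or PBS alone. Agonists were bovine thrombin 0.02 U/mL, collagen 5 μg/mL or ADP 20 μM. Light-transmission aggregometry was run at 37 °C with stirring at 1000 rpm and recorded for at least 8 min.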

human platelet = type: cell-based
[2] = tested on: platelets (gel-filtered / PRP); experiment: Collagen- and ADP-induced platelet aggregation; type: cell-based, human
Outline: as §1

human blood clot = experiment: Whole blood clot formation assay; conditions: 0.3 mM SAB
Outline: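 Blood was diluted 3-fold and treated with test compound (0.3 mM final, in PBS) or blank PBS. It was recalcified with 1 mM CaCl2 plus 2 U/mL thrombin and incubated 90 min at 37 °C. Clots were removed from the serum, and dry weight was measured after 24 h at room temperature (20 °C).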

[3] = tested on: human platelet-poor plasma coagulation; experiment: Prothrombin time and activated partial thromboplastin time measurement; conditions: 0.6 mM SAB, human cell-free plasma
Outline: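 Human platelet-poor plasma was tested in a steel-ball coagulometer. For PT, RecombiPlasTin 2G and its diluent stood 20 min at room temperature, were mixed 1:1 and warmed 5 min at 37 °C, then added to plasma (2:1 v/v). For aPTT, SynthASil was incubated 2 min at 37 °C, then 20 mM CaCl2 was added. Both end-points were time to solid gel.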

[4] = tested on: cell-free human blood plasma coagulation; experiment: Clot turbidity assay; conditions: read-out: EC50, delay of cell-free human blood plasma coagulation; clot turbidity at 405 nm, 37 °C, 0.1 U/mL thrombin
human blood coagulation = experiment: Thromboelastography; conditions: 0.3 mM SAB
Outline: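 Thromboelastography used citrated (3.2%) whole blood from healthy human donors, treated with test compound (0.3 mM) or an equal volume of PBS. Samples were recalcified with 0.2 M CaCl2 stock and analysed on a TEG analyser.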

[5] = tested on: thrombus formation in mouse cremaster arterioles; experiment: Laser-injury intravital microscopy thrombosis model; conditions: 0.010 mM final in vivo SAB concentration, jugular vein injection
Outline: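 Mice received fluorescently labelled anti-GPIb antibody (1 µg/g) through a jugular vein cannula before injury. Test compound was injected via the jugular cannula to a 0.010 mM final in vivo level, calculated from body weight (80 µL/g blood volume). Multiple cremaster arteriole injuries were made with a pulsed nitrogen dye laser. Thrombus formation was imaged by intravital microscopy and quantified as platelet MFI.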

[6] = tested on: human platelet thrombus formation; experiment: Collagen-coated perfusion chamber analysis; type: cell-based; conditions: 0.32 mM SAB
Outline: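 Heparinised (5 U/mL) human whole blood was labelled with 1 μM DiOC6 for 20 min at 37 °C, then incubated with test compound or PBS for 10 min. It was perfused over a collagen-coated glass chamber for 3 min at 1800 or 300 s^−1. Platelet adhesion was recorded by fluorescence microscopy during perfusion, and thrombus mean fluorescence intensity was quantified.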

[7] = tested on: carotid artery thrombosis; experiment: Ferric chloride carotid artery thrombosis model; type: in vivo, C57BL/6J mice; conditions: 15 mpk SAB via tail vein at 50% flow reduction, 10% ferric chloride
Outline: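 Isoflurane-anaesthetised C57BL/6J mice (>8 weeks, 20–35 g) had filter paper soaked in 10% FeCl3 applied to the carotid adventitia for 180 s. The vessel was rinsed with warm saline. Doppler flow probe recorded flow for 30 min. At 50% flow reduction, test compound (15 mpk, ~0.3 mM blood level) or saline was given via the tail vein. Flow recovery and occlusion time were recorded.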

thrombin [8] = target: T1, thrombin (Homo sapiens, UniProt P00734); experiment: Intrinsic fluorescence spectrophotometry binding, thrombin; conditions: after 24 hours at room temperature
thrombin [9] = target: T1, thrombin; experiment: Isothermal titration calorimetry, thrombin; type: binding; conditions: ITC, 20 °C, PBS pH 7.4
lysozyme [10] = experiment: Isothermal titration calorimetry, lysozyme control; type: binding; conditions: 20 μM lysozyme, 0.312 mM SAB titrant, 20 °C, PBS pH 7.4
Outline: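 ITC at 20 °C in PBS pH 7.4 was run with 20 μM lysozyme in the cell and test compound (0.312 mM) as titrant. Protocol: 60 s initial delay, 2 µL purge injection, then 34 injections of 8 µL every 300 s. The first point was discarded, and data were corrected for heat of dilution from titrant-into-buffer runs.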

lysozyme [11] = experiment: Intrinsic fluorescence spectrophotometry binding, lysozyme control; conditions: SAB titrated with lysozyme 0 to 95.6 μM, 20 °C
Outline: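 Intrinsic fluorescence of test compound (27.2 ± 0.4 μM) in PBS, 20 °C, titrated with lysozyme 0–95.6 μM; blank PBS titrated separately. Excitation 382 nm, emission peak ~498 nm, with inner-filter correction. Integrated emission was averaged, normalised and plotted against protein concentration, then fitted to a binding model for apparent Kd. Four trials.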

[12] = Stability of SAB in solution on storage and freeze-thaw; type: physicochemical; conditions: inhibitory function for platelet aggregation
[13] = flow cytometry, human platelets
[14] = flow cytometry, thrombin-stimulated human platelets

Salvianolic acid B [SAB]
platelet aggregation [1]: completely abolished
thrombin-induced platelet surface expression of Ricinus communis agglutinin-1 (RCA-1) (human platelet): significantly reduced
thrombin-induced platelet surface expression of P-selectin (human platelet; [13]): significantly reduced
thrombin-induced platelet surface expression of annexin-V (human platelet; [13]): significantly reduced
binding of PAC-1 monoclonal antibody (αIIbβ3 integrin activation) (human platelet; [14]): significantly decreased
binding of fibrinogen (αIIbβ3 integrin activation) (human platelet; [14]): significantly decreased
ADP-induced platelet aggregation ([2]; PRP, 20 μM ADP): attenuated
collagen-induced platelet aggregation ([2]; gel-filtered platelets, 5 μg/mL collagen): attenuated
dry weight of the human blood clot (human blood clot): significantly reduced
activated partial thromboplastin time (aPTT) [3]: prolonged
prothrombin time (PT) [3]: prolonged
EC50 [4]: 62 ± 70 µM
initiation of human blood coagulation (R-time) in TEG (human blood coagulation): significantly prolonged
reduction of thrombus formation in mouse cremaster vessels (platelet MFI) [5]: approximately 65% ± 5%
human platelet thrombus formation, venous shear rate ([6]; 300 s^−1, collagen-coated chamber): significantly inhibited
human platelet thrombus formation, arterial shear rate ([6]; 1800 s^−1, collagen-coated chamber): significantly inhibited
carotid blood flow [7]: rescued
vessel occlusion (time) [7]: prolonged
decrease in the SAB-thrombin complex signal (thrombin [8]): less than 3%
Hill coefficient nH (thrombin [9]): 1.1
ΔH1 (thrombin [9]): 18 ± 1 kcal/mol
ΔH2 (thrombin [9]): 180 ± 6 kcal/mol
−TΔS1 (thrombin [9]): -27 ± 1 kcal/mol
−TΔS2 (thrombin [9]): -185 ± 12 kcal/mol
Kd (thrombin [9]; read-out: Kd1): 0.62 ± 0.08 µM
Kd (thrombin [9]; read-out: dissociation constant Kd2 (weak binding site)): 37 ± 4 µM
binding to lysozyme (ITC) (lysozyme [10]): no interaction
binding to lysozyme (fluorescence) (lysozyme [11]): no direct interactions
effect of prolonged storage in solution and repeated freeze-thaw cycles on SAB [12]: decreased SAB inhibitory function

Reference: article PMC11238050 (Research and Practice in Thrombosis and Haemostasis, 2024)
